In ChEMBL document CHEMBL3804761, “Synthesis of a stable and orally bioavailable englerin analogue” (Bioorg Med Chem Lett, 2016):

Experiments:
Assay type in all cases: functional
KM12 = experiment: Growth inhibition of human KM12 cells assessed as cell growth at 10 uM incubated for 48 hrs by sulforhodamine B assay relative to control; conditions: KM12, 48 h, read-out: Activity
Outline: (§1)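 Run in the standard NCI 60-cell-line screen. Cells were exposed to drug for two days, and the read-out was sulforhodamine B staining. Compound was tested at a single final concentration of 10 µM in every line, and results are reported as growth percent.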

[1] = Growth inhibition of human SF295 cells assessed as cell growth at 10 uM incubated for 48 hrs by sulforhodamine B assay relative to control; conditions: SF-295, 48 h, read-out: Activity; outline: as §1
[2] = Growth inhibition of human SNB75 cells assessed as cell growth at 10 uM incubated for 48 hrs by sulforhodamine B assay relative to control; conditions: SNB-75, 48 h, read-out: Activity; outline: as §1
[3] = Growth inhibition of human LOXIMVI cells assessed as cell growth at 10 uM incubated for 48 hrs by sulforhodamine B assay relative to control; conditions: LOX IMVI, read-out: Activity
Outline: (§2)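 Single-dose screen in the NCI 60-cell-line panel at one final concentration of 10 µM. Two-day drug exposure with a sulforhodamine B endpoint. Values are growth percent for each cell line.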

[4] = Growth inhibition of human UACC62 cells assessed as cell growth at 10 uM incubated for 48 hrs by sulforhodamine B assay relative to control; conditions: UACC-62, 48 h, read-out: Activity
Outline: (§3)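 NCI 60-cell line standard protocol, one-dose screen: single final concentration 10 µM, 2-day drug exposure, sulforhodamine B (SRB) endpoint; read-out is growth percent relative to untreated control.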

[5] = Growth inhibition of human OVCAR4 cells assessed as cell growth at 10 uM incubated for 48 hrs by sulforhodamine B assay relative to control; conditions: OVCAR-4, 48 h, read-out: Activity; outline: as §1
[6] = Growth inhibition of human TK10 cells assessed as cell growth at 10 uM incubated for 48 hrs by sulforhodamine B assay relative to control; conditions: TK-10, 48 h, read-out: Activity; outline: as §3
MCF7 = experiment: Growth inhibition of human MCF7 cells assessed as cell growth at 10 uM incubated for 48 hrs by sulforhodamine B assay relative to control; conditions: MCF7, 48 h, read-out: Activity; outline: as §1
MDA-MB-231 = experiment: Growth inhibition of human MDA-MB-231 cells assessed as cell growth at 10 uM incubated for 48 hrs by sulforhodamine B assay relative to control; conditions: MDA-MB-231, 48 h, read-out: Activity; outline: as §1
[7] = Growth inhibition of human BT549 cells assessed as cell growth at 10 uM incubated for 48 hrs by sulforhodamine B assay relative to control; conditions: BT-549, 48 h, read-out: Activity; outline: as §1
CCRF-CEM = experiment: Growth inhibition of human CCRF-CEM cells assessed as cell growth at 10 uM incubated for 48 hrs by sulforhodamine B assay relative to control; conditions: read-out: Activity; outline: as §2
[8] = Growth inhibition of human MOLT4 cells assessed as cell growth at 10 uM incubated for 48 hrs by sulforhodamine B assay relative to control; conditions: MOLT-4, 48 h, read-out: Activity; outline: as §1
[9] = Growth inhibition of human RPMI8226 cells assessed as cell growth at 10 uM incubated for 48 hrs by sulforhodamine B assay relative to control; conditions: RPMI-8226, 48 h, read-out: Activity; outline: as §1
A549 = experiment: Growth inhibition of human A549/ATCC cells assessed as cell growth at 10 uM incubated for 48 hrs by sulforhodamine B assay relative to control; conditions: A549, 48 h, read-out: Activity; outline: as §1
[10] = Growth inhibition of human HOP62 cells assessed as cell growth at 10 uM incubated for 48 hrs by sulforhodamine B assay relative to control; conditions: HOP-62, 48 h, read-out: Activity; outline: as §1
NCI-H226 = experiment: Growth inhibition of human NCI-H226 cells assessed as cell growth at 10 uM incubated for 48 hrs by sulforhodamine B assay relative to control; conditions: NCI-H226, 48 h, read-out: Activity; outline: as §1
NCI-H23 = experiment: Growth inhibition of human NCI-H23 cells assessed as cell growth at 10 uM incubated for 48 hrs by sulforhodamine B assay relative to control; conditions: NCI-H23, 48 h, read-out: Activity; outline: as §1
[11] = Growth inhibition of human HCT116 cells assessed as cell growth at 10 uM incubated for 48 hrs by sulforhodamine B assay relative to control; conditions: HCT-116, 48 h, read-out: Activity; outline: as §1

For `CC(C)[C@@]12C[C@@H](NC(=O)CF)[C@@](C)(O1)[C@@H]1CC[C@@H](C)[C@H]1[C@@H]2OC(=O)/C=C/c1ccccc1`, the growth at 10 µM (KM12) was 104%, the growth at 10 µM [1] was 105% and the growth at 10 µM [2] was 87.9%. The growth at 10 µM [3] was 102%, the growth at 10 µM [4] was 99.6% and the growth at 10 µM [5] was 105%. The growth at 10 µM [6] was 104%, the growth at 10 µM (MCF7) was 106% and the growth at 10 µM (MDA-MB-231) was 102%. The growth at 10 µM [7] was 111%, the growth at 10 µM (CCRF-CEM) was 88.6% and the growth at 10 µM [8] was 96.5%. The growth at 10 µM [9] was 94.3%, the growth at 10 µM (A549) was 94.4% and the growth at 10 µM [10] was 90.8%. It also gave a growth at 10 µM (NCI-H226) of 84.5%, a growth at 10 µM (NCI-H23) of 102% and a growth at 10 µM [11] of 87.4%.
